Results taken from ChEMBL document CHEMBL2401620, “Molecular design, synthesis and biological evaluation of BP-O-DAPY and O-DAPY derivatives as non-nucleoside HIV-1 reverse transcriptase inhibitors” (Eur J Med Chem, 2013).

How the values were obtained:
[1] = Selectivity index, ratio of CC50 for human MT4 cells to EC50 for HIV1 3B; type: toxicity, cell-based; settings: read-out: Ratio CC50/EC50
In short: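 SI is CC50 in mock-infected MT-4 cells divided by EC50 against HIV-1 IIIB. Both come from the same 5-day MTT assay, with serial 5-fold dilutions in triplicate wells.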

[2] = Cytotoxicity against human MT4 cells after 5 days by MTT assay; type: cell-based
In short: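 Mock-infected MT-4 cells at 6 × 10⁵ cells/mL received medium instead of virus, with serial 5-fold compound dilutions in triplicate. After 5 days, viability was read by MTT at 540 and 690 nm.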

[3] = system: Human immunodeficiency virus 2; test: Antiviral activity against HIV2 ROD infected in human MT4 cells assessed as inhibition of virus-induced cytopathic effect after 5 days by MTT assay; type: functional, organism-based; settings: Human immunodeficiency virus 2, ISOLATE ROD, MT4, 120 h
In short: (§1)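 MT-4 cells, spun 5 min at 220 g, resuspended at 6 × 10⁵ cells/mL, infected with virus stock at 100-300 CCID50. Serial 5-fold compound dilutions were added at the start, in triplicate wells. After 5 days, viability was read by MTT reduction at 540 and 690 nm.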

[4] = system: Human immunodeficiency virus 1; test: Antiviral activity against HIV1 RES056 expressing RT K103N/Y181C mutant infected in human MT4 cells assessed as inhibition of virus-induced cytopathic effect after 5 days by MTT assay; type: functional, organism-based; settings: Human immunodeficiency virus 1, RES056, MT4, 120 h
In short: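 MT-4 cells, exponentially growing, spun 5 min at 220 g and resuspended at 6 × 10⁵ cells/mL, then infected with 100-300 CCID₅₀ virus stock. Serial 5-fold compound dilutions were added from 10× stocks, in triplicate alongside mock-infected wells. Viability was read by MTT at 540 and 690 nm. EC₅₀ is the concentration giving 50% protection from cytopathic effect, using median OD of three wells.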

[5] = system: Human immunodeficiency virus 1; test: Antiviral activity against HIV1 3B infected in human MT4 cells assessed as inhibition of virus-induced cytopathic effect after 5 days by MTT assay; type: functional, organism-based; settings: Human immunodeficiency virus 1, 3B, MT4, 120 h; in short: as §1
[6] = target: Human immunodeficiency virus type 1 reverse transcriptase (Human immunodeficiency virus 1, UniProt Q72547); test: Inhibition of recombinant wild type HIV1 RT using poly(rA)/oligo(dT)16 as template after 40 mins by spectrofluorometric analysis
[7] = system: Human immunodeficiency virus 1; test: Ratio of nevirapine EC50 to compound EC50 for HIV1 3B; type: functional
[8] = system: Human immunodeficiency virus 1; test: Ratio of delavirdine EC50 to compound EC50 for HIV1 3B; type: functional
[9] = target: Human immunodeficiency virus type 1 reverse transcriptase (Human immunodeficiency virus 1, UniProt Q72547, K103N/Y181C); test: Inhibition of HIV RT K103N/Y181C mutant by cell based assay
In short: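 Serial 5-fold compound dilutions in triplicate wells, with parallel mock-infected wells. After 5 days, viability was read by MTT reduction at 540 and 690 nm. The median OD of three wells gave EC₅₀, the concentration giving 50% protection from viral cytopathic effect.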

SMILES	selectivity ratio [1]	CC50 at 120 h [2] [µM]	EC50 [3] [µM]	EC50 [4] [µM]	EC50 [5] [µM]	IC50 [6] [µM]	Ratio EC50 [7]	Ratio EC50 [8]	EC50 [9] [µM]
Cc1ccc(C(=O)c2cc(Cl)ccc2Oc2ccnc(Nc3ccc(C#N)cc3)n2)cc1	< 1	1.71	> 1.71	> 1.71	> 1.71	–	–	–	–
Cc1cc(C)cc(C(=O)c2cc(Cl)ccc2Oc2ccnc(Nc3ccc(C#N)cc3)n2)c1	36	28.8	> 28.8	> 28.8	0.79	3.22	–	–	–
Cc1ccccc1C(=O)c1cc(Cl)ccc1Oc1ccnc(Nc2ccc(C#N)cc2)n1	21	28.8	> 28.8	> 28.8	1.36	3.45	–	–	–
COc1ccc(C(=O)c2ccccc2)c(Oc2ccnc(Nc3ccc(C#N)cc3)n2)c1	< 1	0.76	> 0.76	> 0.76	> 0.76	–	–	–	–
N#Cc1ccc(Nc2nccc(Oc3ccc(C(=O)c4ccc(O)cc4)cc3)n2)cc1	7	19.4	> 19.4	> 19.4	2.72	7.13	–	–	–
N#Cc1ccc(Nc2nccc(Oc3ccc(OCc4ccccc4)cc3)n2)cc1	> 7	> 317	> 317	> 317	46.1	31	–	–	–
COCCc1ccc(Oc2ccnc(Nc3ccc(C#N)cc3)n2)cc1	359	93.2	≥ 46.2	≥ 93.2	0.26	2.69	–	–	–
Cc1ccc(C(=O)c2cc(Cl)ccc2Oc2cc(C)nc(Nc3ccc(C#N)cc3)n2)cc1	< 1	26.6	> 26.6	> 26.6	> 26.6	–	–	–	–
Cc1cc(C)cc(C(=O)c2cc(Cl)ccc2Oc2cc(C)nc(Nc3ccc(C#N)cc3)n2)c1	< 1	37.1	> 37.1	> 37.1	> 37.1	–	–	–	–
Cc1cc(Oc2ccc(Cl)cc2C(=O)c2ccccc2C)nc(Nc2ccc(C#N)cc2)n1	< 1	4.24	> 4.24	> 4.24	> 4.24	–	–	–	–
COc1ccc(C(=O)c2ccccc2)c(Oc2cc(C)nc(Nc3ccc(C#N)cc3)n2)c1	< 1	4.9	> 4.9	> 4.9	> 4.9	–	–	–	–
Cc1cc(Oc2ccc(C(=O)c3ccc(O)cc3)cc2)nc(Nc2ccc(C#N)cc2)n1	≤ 6	32	> 32	> 32	≥ 5.18	16.9	–	–	–
Cc1cc(Oc2ccc(OCc3ccccc3)cc2)nc(Nc2ccc(C#N)cc2)n1	6	27.7	> 27.7	> 27.7	4.31	17.4	–	–	–
COCCc1ccc(Oc2cc(C)nc(Nc3ccc(C#N)cc3)n2)cc1	18	13.8	> 13.8	> 13.8	0.79	11.6	–	–	–
Cc1ccc(C(=O)c2cc(Cl)ccc2Oc2nc(Nc3ccc(C#N)cc3)ncc2C)cc1	< 1	≥ 0.83	> 0.83	> 0.83	3.79	–	–	–	–
Cc1cc(C)cc(C(=O)c2cc(Cl)ccc2Oc2nc(Nc3ccc(C#N)cc3)ncc2C)c1	9	13.4	> 13.4	> 13.4	1.48	3.06	–	–	–
Cc1ccccc1C(=O)c1cc(Cl)ccc1Oc1nc(Nc2ccc(C#N)cc2)ncc1C	22	24.2	> 24.2	> 24.2	1.09	5.23	–	–	–
COc1ccc(C(=O)c2ccccc2)c(Oc2nc(Nc3ccc(C#N)cc3)ncc2C)c1	≤ 2	7.42	> 7.42	> 7.42	≥ 3.51	–	–	–	–
Cc1cnc(Nc2ccc(C#N)cc2)nc1Oc1ccc(C(=O)c2ccc(O)cc2)cc1	> 82	> 296	> 296	> 296	3.61	5.21	–	–	–
Cc1cnc(Nc2ccc(C#N)cc2)nc1Oc1ccc(OCc2ccccc2)cc1	29	170	> 170	> 170	> 170	–	–	–	–
COCCc1ccc(Oc2nc(Nc3ccc(C#N)cc3)ncc2C)cc1	> 6260	> 347	> 347	> 347	0.06	1.27	1.8	1.8	–
CC(C)Nc1cccnc1N1CCN(C(=O)c2cc3cc(NS(C)(=O)=O)ccc3[nH]2)CC1 [DELAVIRDINE]	–	> 36.2	> 36.2	> 36.2	0.11	–	–	–	–
O=C1Nc2ccc(Cl)cc2[C@@](C#CC2CC2)(C(F)(F)F)O1 [EFAVIRENZ]	–	> 6.34	> 6.34	–	0.01	–	–	–	–
Cc1ccnc2c1NC(=O)c1cccnc1N2C1CC1 [NEVIRAPINE]	–	> 15	> 15	5.12	–	–	–	–	–
Cc1cc(/C=C/C#N)cc(C)c1Nc1ccnc(Nc2ccc(C#N)cc2)n1 [RILPIVIRINE]	–	–	–	–	–	–	–	–	0.0008
Cc1cn([C@H]2C[C@H](N=[N+]=[N-])[C@@H](CO)O2)c(=O)[nH]c1=O [ZIDOVUDINE]	> 14400	> 93.5	0.01	0.01	0.01	–	–	–	–
